Article PMC9292928 (British Journal of Pharmacology, 2021)
“Also recorded” adds a separate entry of the source. Read-outs that look alike come from different tables or passages of the source.

Tests used:
GPR55 [1] = molecular target: T1, GPR55 (Homo sapiens, UniProt Q9Y2T6); experiment: GPR55 ERK phosphorylation assay in HEK293 cells; format: cell-based; conditions: for EC80 concentration for GPR55 activation (pERK): agonist alone
[2] = Plasma concentrations in experimental Scn1a+/− mice; format: in vivo, mouse
In short: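 Acute cohorts (n = 5–10) were anaesthetised with isoflurane directly after the hyperthermia protocol, and whole blood was taken by cardiac puncture. Plasma was stored at −80°C. Subchronic cohorts received drug orally in chow, with plasma collected on P31 within 30 min of lights on. Clobazam pretreatment was 30 min and test compound pretreatment 45 min before the hyperthermia time point.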

[3] = test system: hyperthermia‐induced seizures in Scn1a +/− mice; experiment: Hyperthermia-induced seizures in Scn1a+/− mice; format: in vivo, mouse; conditions: for Effective (anticonvulsant) dose against hyperthermia-induced seizures: i.p.
In short: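 Male and female Scn1a+/− F1 mice (congenic 129S6 heterozygotes × C57BL/6J), P14–16, got a single i.p. dose of vehicle or test compound, n = 12–18. Pretreatment time was set per compound from time-to-peak data (15–120 min), with matched vehicle controls. A rectal probe went in 15 min before, followed by 5-min acclimation. Core temperature was raised 0.5°C every 2 min until the first clonic convulsion with loss of posture, or to 42.5°C held 3 min. Thresholds were compared by log-rank Mantel–Cox.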

[4] = test system: spontaneous GTCS and survival of Scn1a +/− mice; experiment: Spontaneous seizures; format: in vivo, mouse
In short: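 Male and female Scn1a+/− mice were primed with one hyperthermia-induced seizure at P18. They were cooled on a pad to a 37°C core temperature at the onset of clonic convulsion. Test compound was then given subchronically in chow. Spontaneous GTCS were counted blind from continuous video over 60 h, and dosing continued to P30 for survival. Seizure-free proportion was analysed by Fisher's exact test; frequency by one-way ANOVA with Dunnett's test.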

[5] = test system: 6‐Hz threshold test, Swiss male mice; experiment: 6-Hz threshold test; format: in vivo, mouse; conditions: n = 12; for CC50 vs vehicle, 6-Hz threshold test: 45 min pretreatment
[6] = test system: MES threshold test, Swiss male mice; experiment: Maximal electroshock; format: in vivo, mouse; conditions: 300 mg·kg−1, 15 min prior, n = 12
In short: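 Swiss male mice, n = 12; the positive control was given 15 min before shock. Corneal electroshocks were 60 Hz, 0.4 s, 0.5-ms rectangular pulses, starting at 50 mA. A blinded observer scored GTCS with full hindlimb extension (hindlimbs at 180° to torso).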

cannabinoid CB1 receptor = cannabinoid CB1 receptor (Homo sapiens, UniProt P21554); experiment: Eurofins DiscoverX PathHunter β-arrestin GPCR screen, CB1; format: cell-based; conditions: 3 μM
cannabinoid CB2 receptor = cannabinoid CB2 receptor (Homo sapiens, UniProt P34972); experiment: Eurofins DiscoverX PathHunter β-arrestin GPCR screen, CB2; format: cell-based; conditions: 3 μM
GPR55 [7] = molecular target: T1, GPR55; experiment: Eurofins DiscoverX PathHunter β-arrestin GPCR screen, GPR55; format: cell-based; conditions: 3 μM
[8] = ref Anderson, Low, et al., 2019; cited from earlier work
[9] = molecular target: T2, concatenated human γ2–β2–α1–β2–α1 GABA receptor (Homo sapiens, UniProt P14867+P18507+P47870); experiment: Two-electrode voltage clamp, GABA-evoked currents in Xenopus oocytes; format: cell-based
In short: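 Two-electrode voltage clamp used Xenopus oocytes expressing concatenated human γ2–β2–α1–β2–α1 receptors. GABA (15 μM) was applied three times with 7–12 min washout, and currents were normalised to the mean of the last two applications. Preincubation was 60 s. Per cent modulation came from a published equation, and the Hill equation fit gave Imax and EC50, n = 5.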

human TRPV1 = human TRPV1 (Homo sapiens, UniProt Q8NER1); experiment: TRPV1 intracellular calcium assay; format: cell-based
[10] = molecular target: T2, concatenated human γ2–β2–α1–β2–α1 GABA receptor; experiment: GABAA receptor desensitization assay in Xenopus oocytes; format: cell-based; conditions: 10 μM CBGA, 180-s preincubation, 1 mM GABA; 103 ± 3% without preincubation
[11] = test system: 168 GPCRs and 74 orphan GPCRs; experiment: Eurofins DiscoverX PathHunter β-arrestin GPCR screen; format: cell-based; conditions: 3 μM
[12] = test system: pentylenetetrazole (PTZ)‐induced seizures; conditions: ref Hill et al., 2010; cited from earlier work
[13] = test system: hyperthermia‐induced seizures in Scn1a +/− mice; conditions: cited from earlier work
MES‐induced seizures = conditions: ref Hawkins et al., 2017; Luszczki et al., 2003; Miller et al., 1986; cited from earlier work
Scn1a +/− mice = conditions: ref Hawkins et al., 2017; Luszczki et al., 2003; Miller et al., 1986; cited from earlier work
[14] = Solubility of dosing preparations; format: physicochemical; conditions: for State of dosing preparation: ethanol:Tween 80:saline (1:1:18), 10 ml·kg−1, CBGV 100, CBDV 60, CBG 30 mg·kg−1; for Aqueous solubility: reason for not testing 100 mg·kg−1
[15] = acute i.p., CBGA 30 mg·kg−1 + clobazam 1 mg·kg−1
[16] = 30 mg·kg−1 single i.p., Scn1a+/− mice P14–16
[17] = 100 mg·kg−1 single i.p., Scn1a+/− mice P14–16
[18] = over all doses tested, single i.p., Scn1a+/− mice P14–16
[19] = Scn1a+/− mice, ref Anderson et al., 2021

T1 sequence (Q9Y2T6 whole entry): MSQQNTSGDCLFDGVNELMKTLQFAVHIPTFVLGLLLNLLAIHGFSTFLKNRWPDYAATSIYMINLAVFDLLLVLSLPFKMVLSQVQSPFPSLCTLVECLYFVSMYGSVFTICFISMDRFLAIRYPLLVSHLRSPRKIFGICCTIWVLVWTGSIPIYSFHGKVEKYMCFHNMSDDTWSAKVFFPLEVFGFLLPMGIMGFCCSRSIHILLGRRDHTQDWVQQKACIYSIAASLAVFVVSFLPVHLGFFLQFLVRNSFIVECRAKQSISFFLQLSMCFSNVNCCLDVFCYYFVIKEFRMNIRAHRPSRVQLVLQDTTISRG
T2 sequence (P14867 28-456): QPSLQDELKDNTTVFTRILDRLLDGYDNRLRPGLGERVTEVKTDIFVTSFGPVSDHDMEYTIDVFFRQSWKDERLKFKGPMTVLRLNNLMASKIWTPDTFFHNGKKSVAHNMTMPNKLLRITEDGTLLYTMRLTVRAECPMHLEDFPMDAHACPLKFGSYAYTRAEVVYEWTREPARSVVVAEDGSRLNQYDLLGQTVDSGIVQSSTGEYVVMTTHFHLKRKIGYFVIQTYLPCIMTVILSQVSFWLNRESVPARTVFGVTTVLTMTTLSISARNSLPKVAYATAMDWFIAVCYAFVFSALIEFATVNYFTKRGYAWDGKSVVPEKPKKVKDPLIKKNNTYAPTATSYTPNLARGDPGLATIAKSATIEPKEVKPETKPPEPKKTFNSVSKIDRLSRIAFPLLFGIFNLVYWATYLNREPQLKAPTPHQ
T2 sequence (P47870 26-512): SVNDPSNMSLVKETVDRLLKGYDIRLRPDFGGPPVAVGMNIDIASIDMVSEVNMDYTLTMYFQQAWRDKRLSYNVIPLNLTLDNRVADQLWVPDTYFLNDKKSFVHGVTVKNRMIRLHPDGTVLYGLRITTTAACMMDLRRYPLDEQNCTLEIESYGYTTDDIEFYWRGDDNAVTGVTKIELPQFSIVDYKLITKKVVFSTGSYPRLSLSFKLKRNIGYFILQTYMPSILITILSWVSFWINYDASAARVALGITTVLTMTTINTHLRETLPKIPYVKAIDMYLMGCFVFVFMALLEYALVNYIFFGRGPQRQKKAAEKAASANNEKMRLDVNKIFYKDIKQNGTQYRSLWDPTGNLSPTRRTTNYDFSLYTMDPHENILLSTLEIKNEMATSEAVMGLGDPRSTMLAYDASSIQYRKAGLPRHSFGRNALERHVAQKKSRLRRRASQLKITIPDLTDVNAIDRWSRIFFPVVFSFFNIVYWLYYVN
T2 sequence (P18507 40-475): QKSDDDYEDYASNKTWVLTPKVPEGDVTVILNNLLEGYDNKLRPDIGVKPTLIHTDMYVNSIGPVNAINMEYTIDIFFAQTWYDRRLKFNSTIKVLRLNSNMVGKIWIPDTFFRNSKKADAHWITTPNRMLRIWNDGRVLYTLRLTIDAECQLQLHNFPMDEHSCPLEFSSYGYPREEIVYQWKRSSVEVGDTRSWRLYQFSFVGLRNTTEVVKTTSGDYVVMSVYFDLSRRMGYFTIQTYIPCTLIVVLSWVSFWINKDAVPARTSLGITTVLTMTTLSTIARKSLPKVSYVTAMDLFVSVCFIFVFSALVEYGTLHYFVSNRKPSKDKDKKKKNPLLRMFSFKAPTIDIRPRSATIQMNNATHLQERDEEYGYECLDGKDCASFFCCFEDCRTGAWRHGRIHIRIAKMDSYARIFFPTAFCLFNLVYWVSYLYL
Sequence of human TRPV1 (Q8NER1 whole entry): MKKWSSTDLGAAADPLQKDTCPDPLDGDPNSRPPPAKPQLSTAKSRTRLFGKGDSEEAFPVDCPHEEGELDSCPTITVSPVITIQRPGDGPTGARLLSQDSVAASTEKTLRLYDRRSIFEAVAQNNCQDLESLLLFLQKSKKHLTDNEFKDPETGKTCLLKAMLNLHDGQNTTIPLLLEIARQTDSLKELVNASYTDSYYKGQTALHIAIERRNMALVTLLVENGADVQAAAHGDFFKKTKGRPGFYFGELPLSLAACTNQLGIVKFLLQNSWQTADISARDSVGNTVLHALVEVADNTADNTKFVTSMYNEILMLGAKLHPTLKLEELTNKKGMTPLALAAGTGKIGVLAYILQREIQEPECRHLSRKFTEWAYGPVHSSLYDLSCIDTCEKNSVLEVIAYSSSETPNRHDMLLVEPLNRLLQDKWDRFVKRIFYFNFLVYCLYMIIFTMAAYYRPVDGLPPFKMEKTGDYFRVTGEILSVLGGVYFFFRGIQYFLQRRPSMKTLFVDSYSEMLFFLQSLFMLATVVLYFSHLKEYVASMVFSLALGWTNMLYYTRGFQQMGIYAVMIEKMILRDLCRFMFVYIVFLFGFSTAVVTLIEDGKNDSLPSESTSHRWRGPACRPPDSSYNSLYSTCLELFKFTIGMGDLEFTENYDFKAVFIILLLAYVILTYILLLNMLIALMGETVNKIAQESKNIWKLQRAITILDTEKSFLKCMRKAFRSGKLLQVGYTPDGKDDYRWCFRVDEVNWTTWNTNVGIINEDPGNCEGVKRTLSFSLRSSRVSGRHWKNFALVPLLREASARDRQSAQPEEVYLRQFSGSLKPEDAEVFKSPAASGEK
Sequence of cannabinoid CB1 receptor (P21554 whole entry): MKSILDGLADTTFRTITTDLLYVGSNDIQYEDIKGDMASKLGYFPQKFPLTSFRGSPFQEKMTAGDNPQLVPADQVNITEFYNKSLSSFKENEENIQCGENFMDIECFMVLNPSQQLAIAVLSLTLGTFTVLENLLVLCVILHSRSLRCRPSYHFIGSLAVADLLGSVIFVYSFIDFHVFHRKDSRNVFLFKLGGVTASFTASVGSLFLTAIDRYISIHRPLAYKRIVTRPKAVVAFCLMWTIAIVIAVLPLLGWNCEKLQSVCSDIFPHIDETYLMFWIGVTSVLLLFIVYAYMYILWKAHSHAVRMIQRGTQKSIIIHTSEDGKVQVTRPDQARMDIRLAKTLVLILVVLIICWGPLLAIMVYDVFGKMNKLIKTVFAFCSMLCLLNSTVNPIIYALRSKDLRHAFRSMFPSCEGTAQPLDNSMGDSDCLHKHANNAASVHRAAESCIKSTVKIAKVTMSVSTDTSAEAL
Sequence of cannabinoid CB2 receptor (P34972 whole entry): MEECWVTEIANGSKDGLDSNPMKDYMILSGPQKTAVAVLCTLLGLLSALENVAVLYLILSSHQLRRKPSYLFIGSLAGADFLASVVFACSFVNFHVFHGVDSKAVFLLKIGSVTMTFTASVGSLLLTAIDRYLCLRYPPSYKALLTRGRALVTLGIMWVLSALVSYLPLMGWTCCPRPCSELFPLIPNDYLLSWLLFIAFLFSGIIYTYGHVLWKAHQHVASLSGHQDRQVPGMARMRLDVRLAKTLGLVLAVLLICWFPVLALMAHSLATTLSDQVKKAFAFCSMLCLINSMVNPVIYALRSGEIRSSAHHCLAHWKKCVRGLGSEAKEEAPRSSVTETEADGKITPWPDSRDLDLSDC

Molecule: lysophosphatidylinositol [LPI, reference compound]
- EC80 concentration for GPR55 activation (pERK) (GPR55 [1]): 4 μM

Molecule: O=C1CC(=O)N(c2ccccc2)c2cc(Cl)ccc2N1 [N‐desmethylclobazam]
- Plasma concentrations of N-desmethylclobazam on CBGA co-administration [2, 15]: reduced
- Plasma concentrations of N-desmethylclobazam when clobazam combined with CBGA ([2]; subchronic, chow): significantly lower

Molecule: CN1C(=O)CC(=O)N(c2ccccc2)c2cc(Cl)ccc21 [clobazam, reference compound]
- Plasma clobazam concentrations on CBGA co-administration [2, 15]: did not affect
- Temperature threshold for GTCS induced by hyperthermia vs vehicle ([3]; 1 mg·kg−1 single i.p., Scn1a+/− mice): significantly elevated
- Spontaneous GTCS frequency ([4]; 80 mg clobazam·kg−1 chow, oral, 60-h recording): significantly reducing
- Survival to P30 ([4]; clobazam 80 mg·kg−1 chow alone or plus CBGA 1400 mg·kg−1 chow): neither treatment had any effect
- Proportion of mice displaying GTCS ([4]; clobazam 80 mg·kg−1 chow alone or plus CBGA 1400 mg·kg−1 chow, controls 63%): 35%

Molecule: CCCC(CCC)C(=O)O [valproic acid, reference compound]
- Protection against seizure activity, 6-Hz threshold test ([5]; 300 mg·kg−1, 15 min prior): 100%
- Protection against seizure activity, MES threshold test [6]: 100%

Molecule: COc1ccc(S(=O)(=O)N2CCOCC2)cc1NC(=O)c1cc2c(s1)CCCC2 [ML‐186, reference compound]
- EC80 concentration for GPR55 activation (pERK) (GPR55 [1]): 0.45 μM

Molecule: CCCCCc1cc(O)c(C/C=C(\C)CCC=C(C)C)c(O)c1C(=O)O [CBGA, cannabigerolic acid]
- CC50 vs vehicle, 6-Hz threshold test ([5]; 10 mg·kg−1 i.p.): significantly lower
- CC50 vs vehicle, 6-Hz threshold test ([5]; 30 mg·kg−1 i.p.): significantly lower
- CC50 vs vehicle, 6-Hz threshold test ([5]; 100 mg·kg−1 i.p.): did not differ from vehicle
- Effect at cannabinoid CB1 receptor (cannabinoid CB1 receptor): did not affect
- Effect at cannabinoid CB2 receptor (cannabinoid CB2 receptor): did not affect
- Agonist activity at GPR55 (GPR55 [7]): not an agonist
- Plasma concentration of CBGA on cotreatment with clobazam [2, 15]: significantly increased
- Plasma CBGA concentrations on cotreatment with clobazam ([2]; subchronic, chow): no effect
- Brain penetration [8]: 2%
- Brain–plasma ratio [8]: 0.02
- Modulation of GABA-evoked currents at high concentration ([9]; 30 μM CBGA, GABA 15 μM): substantially reduced
- EC50 ([9]; EC50, positive modulation of GABA-evoked currents, GABA 15 μM): 0.91 µM
- Emax ([9]; read-out: Maximum modulation of GABA-evoked peak currents (E max)): 271 ± 40%
- IC50 (human TRPV1): 22 µM
- Non-specific calcium influx (human TRPV1; 30 and 100 μM CBGA, wildtype and TRPV1-expressing cells): non‐specific increase in intracellular calcium
- Agonist activity at TRPV1 (human TRPV1; calcium influx): did not display agonist activity
- Peak GABA current after preincubation (percentage of GABA response) [10]: 31 ± 11%
- Temperature threshold for GTCS induced by hyperthermia vs vehicle [3, 16]: anticonvulsant; also recorded: significantly elevated
- Temperature threshold for GTCS induced by hyperthermia vs vehicle [3, 17]: anticonvulsant
- Effective (anticonvulsant) dose against hyperthermia-induced seizures ([3]; Scn1a+/− mice): 30 mg/kg
- Temperature threshold for GTCS induced by hyperthermia vs vehicle [3, 18]: dose‐dependently increased
- Spontaneous GTCS frequency ([4]; 2500 mg·kg−1 chow, oral subchronic, 60-h recording): significantly increased
- Survival to P30 relative to controls ([4]; 1400 and 2500 mg·kg−1 chow, oral): did not differ
- Proportion of mice experiencing GTCS during observation period ([4]; 1400 and 2500 mg·kg−1 chow, oral subchronic, 60-h recording): Neither dose of CBGA affected
- Agonist or antagonist activity at 242 GPCRs [11]: No agonist or antagonist activity
- IC50 (GPR55 [1]; IC50, inhibition of GPR55 activation, rounded value of the discussion): ~5 µM
- IC50 (GPR55 [1]; IC50, inhibition of LPI-mediated GPR55 activity (pERK), LPI 4 μM (EC80)): 5.7 µM
- IC50 (GPR55 [1]; IC50, inhibition of ML-186-mediated GPR55 activity (pERK), ML-186 0.45 μM (EC80)): 4.8 µM
- Mode of antagonism at GPR55 (GPR55 [1]; ML-186 concentration–response curves with varying CBGA): non‐competitive antagonist

Molecule: CCCc1cc(O)c2c(c1)OC(C)(C)[C@@H]1CCC(C)=C[C@@H]21 [Δ^9‐THCV, tetrahydrocannabivarin]
- Effect against PTZ-induced seizures [12]: anticonvulsant effects
- Temperature threshold for GTCS induced by hyperthermia vs vehicle ([3]; 3 mg·kg−1 single i.p., Scn1a+/− mice P14–16): proconvulsant

Molecule: CCCCCc1cc2c(c(O)c1C(=O)O)C=CC(C)(CCC=C(C)C)O2 (stereo not drawn) [CBCA, cannabichromenic acid]
- Effect against hyperthermia-induced seizures [13, 19]: anticonvulsant effects

Molecule: Nc1nnc(-c2cccc(Cl)c2Cl)c(N)n1 [Lamotrigine]
- Effect against MES-induced seizures (MES‐induced seizures): anticonvulsant
- Effect on seizures in Scn1a+/− mice (Scn1a +/− mice): proconvulsant

Molecule: CCCc1cc(O)c(C/C=C(\C)CCC=C(C)C)c(O)c1C(=O)O [CBGVA, cannabigerovarinic acid]
- Temperature threshold for GTCS induced by hyperthermia vs vehicle [3, 17]: significantly elevated
- Effective (anticonvulsant) dose against hyperthermia-induced seizures ([3]; Scn1a+/− mice): 100 mg/kg

Molecule: CCCc1cc2c(c(O)c1C(=O)O)C=CC(C)(CCC=C(C)C)O2 (stereo not drawn) [CBCVA, cannabichromevarinic acid]
- Effect against hyperthermia-induced seizures [13, 19]: anticonvulsant effects

Molecule: C=C(C)[C@@H]1CCC(C)=C[C@H]1c1c(O)cc(CCCCC)cc1O [CBD, cannabidiol]
- Effect against hyperthermia-induced seizures ([13]; 100 mg·kg−1, ref Anderson, Absalom, et al., 2019, Anderson et al., 2020, Kaplan et al., 2017): anticonvulsant

Molecule: C=C(C)[C@@H]1CCC(C)=C[C@H]1c1c(O)cc(CCC)c(C(=O)O)c1O [CBDVA, cannabidivarinic acid]
- Temperature threshold for GTCS induced by hyperthermia vs vehicle [3, 17]: significantly elevated
- Effective (anticonvulsant) dose against hyperthermia-induced seizures ([3]; Scn1a+/− mice): 100 mg/kg

Molecule: CCCc1cc(O)c(C/C=C(\C)CCC=C(C)C)c(O)c1 [CBGV, cannabigerivarin]
- State of dosing preparation [14]: suspension
- Temperature threshold for GTCS induced by hyperthermia vs vehicle [3, 18]: Neither cannabigerol (CBG) nor cannabigerivarin (CBGV) affected thresholds

Molecule: C=C(C)[C@@H]1CCC(C)=C[C@H]1c1c(O)cc(CCC)cc1O [CBDV, cannabidivarin]
- State of dosing preparation [14]: near solubility limits
- Aqueous solubility [14]: poor aqueous solubility
- Temperature threshold for GTCS induced by hyperthermia vs vehicle [3, 16]: increase in GTCS temperature threshold

Molecule: CCCCCc1cc(O)c(C/C=C(\C)CCC=C(C)C)c(O)c1 [CBG, cannabigerol]
- State of dosing preparation [14]: near solubility limits
- Aqueous solubility [14]: poor aqueous solubility
- Mice seizure free (protected from GTCS) ([3]; 0.3 mg·kg−1 i.p., n = 12–18 per group): four
- Temperature threshold for GTCS induced by hyperthermia vs vehicle [3, 18]: Neither cannabigerol (CBG) nor cannabigerivarin (CBGV) affected thresholds
